Experimental data reported in ChEMBL document CHEMBL1156462, “Seco-pregnane steroids target the subgenomic RNA of alphavirus-like RNA viruses” (Proc Natl Acad Sci U S A, 2007).
Calls of active or inactive are those of the source. The rule behind the calls is not given here.

What was measured:
Tobacco mosaic virus [1] = assay: Inhibition of TMV U1 replication in tobacco BY2 protoplast by local lesion assay using Chenopodium quinoa leaves; format: functional, organism-based
Method in brief: (§1)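 TMV premixed with compound at a range of concentrations used to inoculate tobacco BY-2 protoplasts; virus multiplication then assayed by counting local lesions on the local lesion host Chenopodium quinoa.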

Tobacco mosaic virus [2] = assay: Decrease in TMV U1 coat protein level in TMV infected tobacco BY2 protoplast at 50 nM by Western blot analysis; format: functional, organism-based
Method in brief: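 BY-2 protoplasts (5 ml, 1.5 × 10⁶/ml) infected with TMV pretreated with compound; total protein extracted and coat protein detected by Western blot.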

Tobacco mosaic virus [3] = assay: Inhibition of TMV U1 multiplication in tobacco BY2 protoplast at 10 nM assessed as local lesion size on Chenopodium quinoa leaves by local lesion assay; format: functional
Tobacco mosaic virus [4] = assay: Inhibition of TMV U1 multiplication in tobacco BY2 protoplast at 30 nM assessed as local lesion size on Chenopodium quinoa leaves by local lesion assay; format: functional
Tobacco mosaic virus [5] = assay: Inhibition of TMV U1 multiplication in tobacco BY2 protoplast at 10 nM assessed as inhibition of local lesions on Chenopodium quinoa leaves by local lesion assay after 3 days postinfection; format: functional; conditions: U1, 72 h; method in brief: as §1
Tobacco mosaic virus [6] = assay: Inhibition of TMV U1 multiplication in tobacco BY2 protoplast at 50 nM assessed as inhibition of local lesions on Chenopodium quinoa leaves by local lesion assay after 3 days postinfection; format: functional; conditions: U1, 72 h; method in brief: as §1
Tobacco mosaic virus [7] = assay: Inhibition of TMV U1 multiplication in tobacco BY2 protoplast at 20 nM assessed as inhibition of local lesions on Chenopodium quinoa leaves by local lesion assay after 3 days postinfection; format: functional; conditions: U1, 72 h; method in brief: as §1
Tobacco mosaic virus [8] = assay: Inhibition of TMV U1 multiplication in tobacco BY2 protoplast at 40 nM assessed as inhibition of local lesions on Chenopodium quinoa leaves by local lesion assay after 3 days postinfection; format: functional; conditions: U1, 72 h; method in brief: as §1
Tobacco mosaic virus [9] = assay: Inhibition of TMV U1 multiplication in tobacco BY2 protoplast at 30 nM assessed as inhibition of local lesions on Chenopodium quinoa leaves by local lesion assay after 3 days postinfection; format: functional; conditions: U1, 72 h; method in brief: as §1
Sindbis virus = assay: Antiviral activity against Sindbis virus XJ160 in BHK21 cells assessed as reduction of virus-induced cytopathic effect after 24 hrs; format: functional, organism-based; conditions: BHK-21
Method in brief: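 SINV XJ-160 (2 × 10⁵ pfu/ml, thrice plaque-purified) treated with compound for 15 min, adsorbed 1 h to BHK-21 cells at MOI 0.01 in quadruplicate; washed, fresh DMEM with 5% FBS added, cells kept at 37°C, 5% CO₂. Cytopathic morphology scored by light microscopy at 24 hpi.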

[10] = Growth inhibition of hamster BHK21 cells at 100 nM after 48 hrs; format: cell-based, Mesocricetus auratus; conditions: bhk-21, 48 h, 0.1 µM
Method in brief: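 BHK-21 cells mock-infected and incubated with 100 nM compound for 48 h; cell morphology and growth examined by light microscopy.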

Tobacco mosaic virus [11] = assay: Inhibition of TMV U1 multiplication in tobacco BY2 protoplast at 20 nM assessed as local lesion size on Chenopodium quinoa leaves by local lesion assay; format: functional
Tobacco mosaic virus [12] = assay: Inhibition of TMV U1 multiplication in tobacco BY2 protoplast at 50 nM assessed as local lesion size on Chenopodium quinoa leaves by local lesion assay; format: functional
Tobacco mosaic virus [13] = assay: Inhibition of TMV U1 replication in tobacco BY2 protoplast at 50 nM by local lesion assay using Chenopodium quinoa leaves; format: functional, organism-based; method in brief: as §1
Tobacco mosaic virus [14] = assay: Inhibition of TMV U1 multiplication in tobacco BY2 protoplast at 40 nM assessed as local lesion size on Chenopodium quinoa leaves by local lesion assay; format: functional
Tobacco mosaic virus [15] = assay: Antiviral activity against GFP-fused TMV U1 infected Nicotiana tabacum cv K326 plant leaves assessed as inhibition of virus movement by GFP fluorescence assay; format: functional, organism-based
Tobacco mosaic virus [16] = assay: Antiviral activity against TMV U1 infected Nicotiana tabacum cv K326 plant leaves assessed as inhibition of systemic virus infection; format: functional, organism-based

Compound	IC50 (Tobacco mosaic virus [1]) [nM]	Activity (Tobacco mosaic virus [2])	Activity (Tobacco mosaic virus [3]) [mm]	Activity (Tobacco mosaic virus [4]) [mm]	inhibition at 0.01 µM (Tobacco mosaic virus [5]) [%]	inhibition at 0.05 µM (Tobacco mosaic virus [6]) [%]	inhibition at 0.02 µM (Tobacco mosaic virus [7]) [%]	inhibition at 0.04 µM (Tobacco mosaic virus [8]) [%]	inhibition at 0.03 µM (Tobacco mosaic virus [9]) [%]	Activity (Sindbis virus)	Activity [10]	Activity (Tobacco mosaic virus [11]) [mm]	Activity (Tobacco mosaic virus [12]) [mm]	Activity (Tobacco mosaic virus [13])	Activity (Tobacco mosaic virus [14]) [mm]	Activity (Tobacco mosaic virus [15])	Activity (Tobacco mosaic virus [16])
CO[C@@H]1C[C@H](O[C@H]2CC[C@@]3(C)C(=CC[C@H]4C(=O)OC5CO[C@]6(C)OC=C(CC[C@@H]43)[C@H]56)C2)O[C@H](C)[C@H]1O (stereo not given in full) [CYNATRATOSIDE A]	25	Active	2.3	1.5	20	100	37	93	87	Dose-dependent effect	Non-toxic	1.8	0	Active	1.2	–	–
C[C@]12OC=C3CC[C@H]4[C@@H](CC=C5C[C@@H](O)CC[C@@]54C)C(=O)OC(CO1)[C@@H]32 (stereo not given in full) [GLAUCOGENIN C]	17	Active	2.1	1.5	17	100	60	85	79	Dose-dependent effect	Non-toxic	1.9	0	Active	1.3	Active	–
CO[C@H]1C[C@H](O[C@H]2[C@@H](OC)C[C@H](O[C@@H]3[C@@H](C)O[C@H](O[C@H]4CC[C@@]5(C)C(=CC[C@H]6C(=O)OC7CO[C@]8(C)OC=C(CC[C@@H]65)[C@H]78)C4)C[C@H]3OC)O[C@@H]2C)O[C@@H](C)[C@@H]1O[C@@H]1O[C@H](CO)[C@@H](O[C@@H]2O[C@H](CO)[C@@H](O)[C@H](O)[C@H]2O)[C@H](O)[C@H]1O (stereo not given in full) [PANICULATUMOSIDE D]	25	Active	1.7	1.4	6	100	31	88	79	Dose-dependent effect	Non-toxic	1.6	0	Active	1.2	Active	Active
CO[C@@H]1C[C@@H](O[C@H]2CC[C@@]3(C)C(=CC[C@H]4C(=O)OC5CO[C@]6(C)OC=C(CC[C@@H]43)[C@H]56)C2)O[C@H](C)[C@H]1O[C@H]1C[C@H](O)[C@H](O[C@H]2C[C@@H](OC)[C@@H](O[C@@H]3O[C@H](CO)[C@@H](O[C@@H]4O[C@H](CO)[C@@H](O)[C@H](O)[C@H]4O)[C@H](O)[C@H]3O)[C@H](C)O2)[C@@H](C)O1 (stereo not given in full) [PANICULATUMOSIDE E]	25	Active	1.6	1.2	16	100	38	87	73	Dose-dependent effect	Non-toxic	1.3	0	Active	1.1	Active	Active
